# Assay results of several laboratories.
# Compare with care: the assays were run in different laboratories.
# rep main protease: Replicase polyprotein 1ab, main protease (rep, Porcine epidemic diarrhea virus, UniProt P0C6Y4)
# SLC6A4: Sodium-dependent serotonin transporter (SLC6A4, Homo sapiens, UniProt P31645)
# rep papain-like protease: Replicase polyprotein 1ab, papain-like protease (rep, Porcine epidemic diarrhea virus, UniProt P0C6Y4)
Structure (SMILES),target,effect on,mode,technique,tested at,notes,inhibition
Cc1cc(F)cc2c(CCC(=O)N[C@@H]3C(=O)NC[C@H]3O)c(-c3ccc(F)cc3)[nH]c12,"D(1A) dopamine receptor (DRD1, Homo sapiens, UniProt P21728)",cell-free assay,,,10 µM,,11%
COc1ccc(C(=O)NCc2cc(Br)c(OC)c(OC)c2)cc1,rep main protease,enzyme activity,inhibitor,FRET,10 µM,,83.7%
CCOC(=O)[C@@]12C[C@@H]1[C@@H](n1cnc3c(NCCCCc4ccccc4)nc(I)nc31)[C@H](O)[C@@H]2O,SLC6A4,ligand displacement,,radioligand,10 µM,,20%
CSc1ccccc1C(=O)NCc1cc(O)c(O)c(Br)c1,rep main protease,enzyme activity,inhibitor,FRET,10 µM,,13.9%
Cc1cc(O)c(-c2ccc([C@@H](C)CN(C)C)cc2)c2c1[nH]c(=O)c1sccc12,"Mitogen-activated protein kinase kinase kinase 6 (MAP3K6, Homo sapiens, UniProt O95382)",enzyme activity,inhibitor,,0.1 µM,,15.6%
N#C[C@@]12C[C@@H]1[C@@H](n1cnc3c(Nc4ccccc4)nc(I)nc31)[C@H](O)[C@@H]2O,SLC6A4,ligand displacement,,radioligand,10 µM,,3%
CCN1/C(=C/C(C)=O)Sc2ccc(F)cc21,"Type-2 angiotensin II receptor (AGTR2, Homo sapiens, UniProt P50052)",ligand displacement,,radioligand,10 µM,,4.51%
N#CC[C@@]12C[C@@H]1[C@@H](n1cnc3c(NCCCCCc4ccccc4)nc(I)nc31)[C@H](O)[C@@H]2O,SLC6A4,ligand displacement,,radioligand,10 µM,,3%
O=C(NCc1cc(O)c(O)c(Br)c1)c1cccc(Br)c1,rep main protease,enzyme activity,inhibitor,FRET,10 µM,,98.4%
CCOC(=O)[C@@]12C[C@@H]1[C@@H](n1cnc3c(Nc4ccccc4)nc(I)nc31)[C@H](O)[C@@H]2O,SLC6A4,ligand displacement,,radioligand,10 µM,,-12%
COc1cc(CNC(=O)c2cc3ccccc3n2C)cc(Br)c1OC,rep papain-like protease,enzyme activity,inhibitor,FRET,10 µM,,13%
O=C1C=C(Nc2ccc(OCc3cn(Cc4ccccc4)nn3)cc2)C(=O)c2ccccc21,"BDNF/NT-3 growth factors receptor (NTRK2, Homo sapiens, UniProt Q16620)",enzyme activity,inhibitor,radiometric,10 µM,,0%
COc1ccc(CNC(=O)c2ccc(Br)cc2)cc1OC,rep papain-like protease,enzyme activity,inhibitor,FRET,10 µM,,66.1%
NC/C(=C\F)COc1cccc(Cn2c(=S)[nH]c(=O)c3[nH]cnc32)c1,SLC6A4,ligand displacement,,radioligand,10 µM,,< 50%
N#C[C@@]12C[C@@H]1[C@@H](n1cnc3c(Nc4ccccc4)nc(C#Cc4ccc(Cl)s4)nc31)[C@H](O)[C@@H]2O,SLC6A4,ligand displacement,,radioligand,10 µM,,12%
C#Cc1cc(-c2cc(Nc3nc(N[C@@H](C)c4ccc(F)cn4)ncc3Cl)n[nH]2)ccc1C=O,"Serine/threonine-protein kinase Nek2 (NEK2, Homo sapiens, UniProt P51955)",enzyme activity,inhibitor,,0.2 µM,,22.5%
CCOC(=O)[C@@]12C[C@@H]1[C@@H](n1cnc3c(NCCCCCc4ccccc4)nc(C#Cc4ccc(Cl)s4)nc31)[C@H](O)[C@@H]2O,SLC6A4,ligand displacement,,radioligand,10 µM,cell membranes,1%
Cc1ccccc1C(=O)NCc1cc(O)c(O)c(Br)c1,rep papain-like protease,enzyme activity,inhibitor,FRET,10 µM,,115%
